Results of several laboratories.
Protocols differ between the studies behind these lines.
Target: Death-associated protein kinase 2 (DAPK2, Homo sapiens, UniProt Q9UIK4)

| Structure (SMILES) | test | conditions | remaining binding [%] |
| --- | --- | --- | --- |
| CN(C)c1nccc(-c2cnn3ncccc23)n1 | binding | 1 µM | 90 |
| Cc1cc(-n2nc(Cc3cc(F)cc(C(F)(F)F)c3)nc2C)ccc1C(N)=O | cell-free assay, competition with immobilised ligand | 1 µM | 95 |
| Cc1cnn2ncc(-c3ccnc(N(C)C)n3)c2c1 | binding | 1 µM | 87 |
| c1cncc(-c2cccc(Nc3nccc(NC4CCCCC4)n3)c2)c1 | binding, competition with immobilised ligand | 10 µM | 84 |
| CN(C)c1ncc(F)c(-c2cnn3ncccc23)n1 | binding | 1 µM | 69 |
| Cn1nc(C(F)(F)F)cc1-c1cnc(N2CCc3cc(S(=O)(=O)Nc4c(F)cc(Cl)cc4F)cc(N4CCCC4=O)c32)nc1 | cell-free assay, competition with immobilised ligand | 1 µM | 94 |
| C[C@H]1CCN(c2nccc(-c3cnn4ncccc34)n2)C1 | binding | 1 µM | 72 |
| O=C(c1ccc(Nc2ncc(Cl)c(-c3cc4ccccc4s3)n2)cc1)N1CCC(N2CCCC2)CC1 | binding, competition with immobilised ligand | 1 µM | 20 |
| CCS(=O)(=O)c1cc2cc(C[C@](O)(CC(C)(C)c3ccc(F)cc3C(N)=O)C(F)(F)F)[nH]c2cn1 | cell-free assay, competition with immobilised ligand | 1 µM | 90 |
| O=C(c1ccc(Nc2nccc(-c3cc4ccccc4s3)n2)cc1)N1CCC(N2CCCC2)CC1 | binding, competition with immobilised ligand | 1 µM | 19 |
| F[C@@H]1CCN(c2nccc(-c3cnn4ncccc34)n2)C1 | binding | 1 µM | 100 |
| CNC(=O)[C@@H]1CC[C@@H](n2c(-c3ccc4cnccc4c3)nc3ccc(C(=O)NCc4cccc(C(N)=O)c4)cc32)C1 | binding, competition with immobilised ligand | 1 µM | 100 |
| Nc1ncc2c(n1)-c1c([nH]c3ccc(C#CC4CC4)cc13)CCCC2 | binding, competition with immobilised ligand | 1 µM | 100 |
| CN(C)c1nccc(-c2cnc3ncccn23)n1 | binding | 1 µM | 89 |
| CN(c1ccnc(CNc2nc(Nc3ccc4c(c3)CC(=O)N4)ncc2C(F)(F)F)n1)S(C)(=O)=O | cell-free assay, competition with immobilised ligand | 1 µM | 58 |
| N[C@@H]1CCN(c2nccc(-c3cnn4ncccc34)n2)C1 | binding | 1 µM | 100 |
| CN(C)C(=O)Cn1cc(-c2nc(C3(c4ccc(-c5cnc(N)nc5)cc4)CC3)no2)cn1 | cell-free assay, competition with immobilised ligand | 1 µM | 86 |
| CCN1CCN(Cc2ccc(C(=O)Nc3ccc(C)c(Oc4ccc5c(c4)CC(=O)N5)c3)cc2C(F)(F)F)CC1 | binding, competition with immobilised ligand | 1 µM | 100 |
| COc1cccc(CNC(=O)c2nc3scc(COCc4ccc(C(=O)O)cc4)c3c(=O)[nH]2)c1 | cell-free assay, competition with immobilised ligand | 1 µM | 83.1 |
| O=C(NCCCN1CCOCC1)c1ccc(Nc2nccc(-c3cc4ccccc4s3)n2)cc1 | binding, competition with immobilised ligand | 1 µM | 18 |
| Cc1noc([C@H]2C[C@@H](c3ccc(C(F)(F)F)cc3)CN(C(=O)N3CCS(=O)(=O)C3)C2)n1 | cell-free assay, competition with immobilised ligand | 1 µM | 100 |
| O=C(Nc1c[nH]nc1C(=O)NC1CCNCC1)c1cc(F)cc(F)c1 | binding, competition with immobilised ligand | 1 µM | 100 |
